Article PMC4659844 (Clinical Drug Investigation, 2015)
Like-named read-outs stand apart in the source and are kept apart here.

Columns and labels:
[1] = type: in vivo, human; details: for percentage of total exposure (AUC0–∞) after 7 days / percentage of total exposure (AUC0–∞) after 14 days: based on mean partial AUCs
[2] = tested on: healthy Japanese subjects; test: Safety and tolerability; type: in vivo, human
How it was run: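 Double-blind, placebo-controlled single 30-min IV infusion (300 ml, in 5 % dextrose with sterile water) of test compound or placebo. Groups: 500 mg, 5 active/1 placebo; 1000 mg, 10 active/2 placebo. Safety was assessed by physical examination, chemistry, hematology, urinalysis, heart rate, blood pressure, respiratory rate, oral temperature, and monitoring of concomitant medications and adverse events, queried on all study days with non-leading questions.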

[3] = cited from earlier work
cytochrome P450 (CYP) = details: background statement, no reference given; cited from earlier work
QTc = details: cited from earlier work
[4] = 500 mg and 1000 mg single IV infusion, range of the two dose means
[5] = 500 mg single IV infusion, healthy Japanese subjects, range of subjects, n = 5
[6] = 1000 mg single IV infusion, healthy Japanese subjects, range of subjects, n = 10

CN[C@H]1C(=O)N[C@@H]2Cc3ccc(cc3)Oc3cc4cc(c3O[C@@H]3O[C@H](C(=O)O)[C@@H](O)[C@H](O)[C@H]3NC(=O)CCCCCCCCC(C)C)Oc3ccc(cc3Cl)[C@@H](O)[C@@H]3NC(=O)[C@H](NC(=O)[C@@H]4NC(=O)[C@@H](NC2=O)c2cc(cc(O)c2Cl)Oc2cc1ccc2O)c1ccc(O)c(c1)-c1c(O[C@H]2O[C@H](CO)[C@@H](O)[C@H](O)[C@@H]2O)cc(O)cc1[C@@H](C(=O)NCCCN(C)C)NC3=O [Dalbavancin]
mean CL across two dose concentrations [1, 4]: 40.5 to 42.2 mL/h
mean Vd across two dose concentrations [1, 4]: 11,301 to 12,182 ml
percentage of total exposure (AUC0–∞) after 7 days ([1]; 500 mg single IV infusion): approximately 47%
percentage of total exposure (AUC0–∞) after 14 days ([1]; 500 mg single IV infusion): ~70%
mean AUC%extrap (percentage of AUC0–∞ obtained by extrapolation) ([1]; 500 mg single IV infusion, healthy Japanese subjects): 9.83%
Vd, range [1, 5]: 11,412–14,205 ml
terminal phase t1/2, range [1, 5]: 182 to 240 h
percentage of total exposure (AUC0–∞) after 7 days ([1]; 1000 mg single IV infusion): approximately 49%
percentage of total exposure (AUC0–∞) after 14 days ([1]; 1000 mg single IV infusion): ~73%
mean AUC%extrap (percentage of AUC0–∞ obtained by extrapolation) ([1]; 1000 mg single IV infusion, healthy Japanese subjects): 8.34%
CL, range [1, 6]: 34.8 to 45.8 mL/h
Vd, range [1, 6]: 8999–13,691 ml
terminal phase t1/2, range [1, 6]: 162 to 220 h
tolerability ([2]; 500 mg and 1000 mg as single 30-min infusions, healthy Japanese subjects): well tolerated
serious adverse events, deaths, discontinuations due to a TEAE ([2]; 500 mg and 1000 mg single IV infusion, healthy Japanese subjects): no serious adverse event occurred
investigator-assessed relation of dizziness to study medication ([2]; 500 mg dose group): unlikely to be related
investigator-assessed relation of dyspepsia to study medication ([2]; 500 mg dose group): not related
investigator-assessed relation of rash and diarrhea to study medication ([2]; 1000 mg dose group): possibly related
subjects with at least one TEAE, percentage ([2]; Dalbavancin 500 mg single IV infusion, N = 5): 40%
subjects with at least one TEAE, percentage ([2]; Dalbavancin 1000 mg single IV infusion, N = 10): 30%
clinical laboratory values (chemistry, hematology, urinalysis) ([2]; any dose group, change from baseline): No clinically relevant, abnormal laboratory values were reported
intensity of TEAEs ([2]; subjects receiving dalbavancin in both dose groups (500 mg, 1000 mg)): mild intensity
terminal half-life (t1/2) [3]: 2 weeks
terminal t1/2 ([3]; studies with follow-up periods as long as 70 days): ≤ 372 h
CYP oxidative metabolism (cytochrome P450 (CYP)): does not undergo cytochrome P450 (CYP) oxidative metabolism
substrate, inhibitor or inducer of CYP isozymes (cytochrome P450 (CYP)): is not a substrate, inhibitor or inducer of any known CYP-isozyme
QTc prolongation (QTc): no evidence of QTc prolongation
